Reference: ChEMBL document CHEMBL1158001, “Cytotoxic isoprenylated flavans of Broussonetia kazinoki” (1999)
Converted amounts (≈) assume the structure as drawn. *1 amine or outer side, *2 acyl side, *3 side chain or, on linkers, in order; H or OH if unused. Where a SMILES comes first, the peptide text is derived from it. Bridges are numbered along the chain shown (N, C = ends). Roman numbers before positions name the chains, in order. [ ]: non-standard residue; d: D form. Actinocin(1to9) = Cc1c2oc3c(C)ccc(C(=O)[*:2])c3nc-2c(C(=O)[*:1])c(N)c1=O; NMeV = CN[C@H](C(=O)O)C(C)C; Sar = CNCC(=O)O

Assays:
SiHa = experiment: Cytotoxicity against human SiHa cells after 6 days by MTT assay; format: functional; settings: for EC50: Homo sapiens, SiHa, 144 h, read-out: ED50 (the source's name)
Procedure, shortened: (§1)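 Cells kept in DMEM with 10% FBS, 2 mM L-glutamine, penicillin and streptomycin. 1-3 × 10^3 cells/100 µL, attached 6 h, then fresh medium with a concentration series for 6 days at 37 °C in CO2, plus 10 mM HEPES pH 7.3. MTT (1 mg/mL in PBS) added for 4 h, formazan dissolved in DMSO, A550 read.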

Ca-Ski = experiment: Cytotoxicity against human CaSki cells after 6 days by MTT assay; format: functional; settings: 144 h, read-out: ED50 (the source's name); procedure, shortened: as §1
HT-3 = experiment: Cytotoxicity against human HT-3 cells after 6 days by MTT assay; format: functional; settings: for EC50: Homo sapiens, HT-3, 144 h, read-out: ED50 (the source's name); procedure, shortened: as §1
T-24 = experiment: Cytotoxicity against human T24 cells after 6 days by MTT assay; format: functional; settings: T-24, 144 h, read-out: ED50 (the source's name); procedure, shortened: as §1
[1] = Cytotoxicity against human PLC/PRF/5 cells after 6 days by MTT assay; format: functional; settings: PLC-PRF-5, 144 h, read-out: ED50 (the source's name); procedure, shortened: as §1
212 (Mus musculus) = experiment: Cytotoxicity against mouse 212 cells after 6 days by MTT assay; settings: 144 h, read-out: ED50 (the source's name)

Compound | EC50 (SiHa) [µg/mL] | EC50 (Ca-Ski) [µg/mL] | EC50 (HT-3) [µg/mL] | ED50 (SiHa) [×10⁻⁴ ug/ml] | ED50 (HT-3) [×10⁻⁴ ug/ml] | EC50 (T-24) [µg/mL] | EC50 [1] [µg/mL] | EC50 (212 (Mus musculus)) [µg/mL]
C=CC(C)(C)c1cc2c(cc1O)OC(c1cc(O)c3c(c1CC=C(C)C)CC(O)C(C)(C)O3)CC2 (stereo not given) | 9.3 (≈ 19.4 µM) | 8.2 (≈ 17.1 µM) | 9.3 (≈ 19.4 µM) | – | – | – | – | –
Oc1ccc(C2CCc3ccc(O)cc3O2)cc1 (stereo not given) | 8.9 (≈ 36.7 µM) | 17.4 (≈ 71.8 µM) | 11.6 (≈ 47.9 µM) | – | – | – | – | –
Cc1c2oc3c(C)ccc(C(=O)N[C@@H]4C(=O)N[C@H](C(C)C)C(=O)N5CCC[C@H]5C(=O)N(C)CC(=O)N(C)[C@@H](C(C)C)C(=O)O[C@@H]4C)c3nc-2c(C(=O)N[C@@H]2C(=O)N[C@H](C(C)C)C(=O)N3CCC[C@H]3C(=O)N(C)CC(=O)N(C)[C@@H](C(C)C)C(=O)O[C@@H]2C)c(N)c1=O [DACTINOMYCIN] (I: T[dV]P[Sar][NMeV] / II: T[dV]P[Sar][NMeV]; ester I:1-I:C, II:1-II:C; linker I:N-II:N via Actinocin(1to9)) | – | 0.0019 (≈ 0.00151 µM) | – | 8.1 | 5.6 | 0.0015 (≈ 0.00119 µM) | 0.0014 (≈ 0.00112 µM) | –
C=CC(C)(C)c1cc(CCCc2cc(O)c3c(c2CC=C(C)C)CCC(C)(C)O3)c(O)cc1O [KAZINOL D] | – | – | 3.6 (≈ 7.75 µM) | – | – | – | 3.3 (≈ 7.1 µM) | 7 (≈ 15.1 µM)
C=CC(C)(C)c1cc(CCCc2cc(O)c3c(c2CC=C(C)C)C=CC(C)(C)O3)c(O)cc1O [KAZINOL K] | – | – | 8.6 (≈ 18.6 µM) | – | – | – | – | –
C=CC(C)(C)c1cc2c(cc1O)OC(c1cc(CC=C(C)C)c(O)c(O)c1CC=C(C)C)CC2 (stereo not given) [KAZINOL Q] | 4.7 (≈ 10.2 µM) | – | 4.3 (≈ 9.29 µM) | – | – | 2.3 (≈ 4.97 µM) | 3.5 (≈ 7.57 µM) | 3.8 (≈ 8.21 µM)
